Assay outcomes (PubChem BioAssay)
Shown are actives, neighbours in structure and some others; about 2.7% of the full set was active somewhere.
PAFAH2 FP inh = PAFAH2 (human) inhibition | Q99487 | recombinant PAFAH2, FP-rhodamine activity probe, fluorescence polarization | inhibition, % at 3.39 µM | hit rate 0.99% among 340,000 | AID 492956;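 active = inhibition above the mean over all tested compounds plus 3 SD, cut at about 30% in these data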;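 note: inhibitors block probe labeling of enzyme so polarization drops; 0% = enzyme with DMSO and 100% = wells lacking PAFAH2 protein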
PAFAH1B3 FP inh = PAFAH1B3 (human) inhibition; Q15102; recombinant PAFAH1B3, FP-rhodamine probe, fluorescence polarization; inhibition, % at 3.39 µM; hit rate 0.28% among 340,000;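 active = inhibition above the screen-wide average of all tested compounds plus 3 SD, cut at about 25% in these data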;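 note: 0% = enzyme with DMSO only and 100% = wells lacking PAFAH1B3 protein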
pPAFAH FP inh = inhibitors of human plasma PAF acetylhydrolase (pPAFAH); Q13093; recombinant pPAFAH, FP-rhodamine probe fluorescence polarization; inhibition, % at 3.39 µM; hit rate 1.5% among 330,000; AID 463082;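 active = inhibition above the mean inhibition across the screen plus 3 SD, cut at about 25% in these data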;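 note: inhibitors block binding of the rhodamine activity-based probe so polarization drops; 0% = enzyme with DMSO and 100% = wells lacking pPAFAH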
Target sequence (Q13093 whole entry, looked up): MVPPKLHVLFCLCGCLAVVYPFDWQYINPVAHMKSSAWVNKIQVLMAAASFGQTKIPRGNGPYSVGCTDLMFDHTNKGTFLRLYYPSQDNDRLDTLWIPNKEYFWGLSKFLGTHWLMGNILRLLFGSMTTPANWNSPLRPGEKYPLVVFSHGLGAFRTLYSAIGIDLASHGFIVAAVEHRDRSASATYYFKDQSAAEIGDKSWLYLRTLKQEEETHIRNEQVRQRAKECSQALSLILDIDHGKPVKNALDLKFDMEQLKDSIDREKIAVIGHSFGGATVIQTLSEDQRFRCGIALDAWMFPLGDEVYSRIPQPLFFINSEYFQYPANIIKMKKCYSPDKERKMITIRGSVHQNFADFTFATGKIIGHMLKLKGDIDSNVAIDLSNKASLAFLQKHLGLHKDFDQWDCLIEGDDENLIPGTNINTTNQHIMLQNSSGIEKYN
PAFAH1B2 inh = PAFAH1B2 (human) inhibition; P68402; hit rate 1.2% among 340,000; recombinant PAFAH1B2, FP-rhodamine activity probe, fluorescence polarization; inhibition, % at 3.39 µM;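 active = inhibition above the mean of all tested compounds plus 3 SD, cut at about 24% in these data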;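 note: 0% = enzyme with DMSO and 100% = wells lacking PAFAH1B2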
ARFGAP1 inhibitor = inhibits rat ARF GTPase activating protein 1. inhibition, % at 16.5 µM. AID 651572. hit rate 0.26% among 360,000. Q62848. Arfgap1-stimulated ARF1 GTP hydrolysis, GDP FP detection;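 active = inhibition above a per-plate limit, mean inhibition of low control wells plus 3 SD, cut at about 25% in these data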;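 note: 0% = DMSO wells with enzyme and 100% = wells lacking Arfgap1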
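System: truncated rat Arfgap1 GAP domain / Medium: HEPES-based buffer, pH 7.5 / Also added: N-terminally truncated human ARF1-GTP substrate / Incubation: enzyme reaction 120 min at 25 °C after 20 min preincubation / Measured by: FP of antibody-bound GDP Alexa 633 tracer, ex 620/em 688 nm / Replicates: singlicate, each compound tested once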
ASAP1 inh = ASAP1 ArfGAP inhibition; AID 624377; inhibition, % at 16.5 µM; hit rate 0.19% among 360,000; Q9ULH1; ASAP1-stimulated ARF1 GTP hydrolysis, GDP FP detection; in the data active = inhibition above about 25%;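 note: 0% = vehicle with enzyme and substrate and 100% = no enzyme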
ASAP1 GAP conf = confirmation of human ASAP1 inhibitors. shares compounds with ASAP1 inh. ASAP1-stimulated Arf1 GTPase, GDP fluorescence polarization. inhibition, % at 16.5 µM. hit rate 37% among 620;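 active = mean inhibition over triplicates exceeds the hit threshold derived for the earlier primary screening run, cut at about 25% in these data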
Starred values were filed as active, the others as inactive; · = no result given.

SMILES	PAFAH2 FP inh	PAFAH1B3 FP inh	pPAFAH FP inh	PAFAH1B2 inh	ARFGAP1 inhibitor	ASAP1 inh	ASAP1 GAP conf
COC(=O)[C@]12C[C@H](CC(=O)N3CCCC3)C(=O)N(Cc3ccccc3)C1=C[C@H](C1CCCC1)O[C@@H]2C	·	·	·	·	-2	-11	·
COC(=O)C(C(C)=O)C1=C/C(=N\S(=O)(=O)c2ccc(C)cc2)c2ccccc2C1=O (stereo not drawn)	4	1	3	1	·	·	·
CN1CCN(S(=O)(=O)c2ccc(NC(=O)c3ccc(F)cc3Cl)cc2)CC1	0	12	-2	6	6	-7	·
Cc1ccc(NC(=O)C(OC(=O)c2ccc(O)cc2)c2ccccc2)cc1Cl (stereo not drawn)	-5	0	-14	0	10	28*	-1
COC(=O)c1ccccc1-c1ccc(C(c2c(C)[nH][nH]c2=O)c2c(C)[nH][nH]c2=O)o1	2	8	-1	1	21	31*	0
COc1ccc(C(=O)N/N=C/c2cn[nH]c2-c2ccc(OC)cc2OC)cc1	-8	7	-1	3	4	29*	19
COc1ccc(C2=Nc3ccccc3NC(=O)C2N(CCc2ccccc2)C(=O)c2cccs2)cc1 (stereo not drawn)	·	·	·	·	7	27*	-1
COc1ccc(/C=N/NC(=O)c2cc3c(ccc4ccccc43)o2)c(OC)c1	-45	-14	·	-10	8	34*	16
COC(=O)CCCC1=CC2=CC(=O)C(C)(OC(=O)c3cccs3)C(=O)C2=CN1Cc1ccco1 (stereo not drawn)	9	7	1	2	-6	25*	4
CCOC(=O)C1Nc2ccc(C(F)(F)F)cc2C2c3ccccc3CC12 (stereo not drawn)	2	0	-7	3	12	-2	·
COc1ccc2cc(C(=O)Nc3ccc(F)cc3)sc(=O)c2c1OC	-6	-3	-2	-1	-5	26*	22
CN(Cc1ccccc1)S(=O)(=O)c1ccc(Cl)c(C(=O)N2CCOCC2)c1	·	·	·	·	8	6	·
CC(C)(C)NC(=O)c1ccccc1NC(=O)c1ccc2c(c1)OCO2	3	6	2	0	-1	-5	·
CC(=O)NCCn1ccc2ccccc21	-5	3	-3	3	9	27*	6
Cc1nc2ccccc2nc1N1CCCC1	-6	7	1	3	6	31*	3
CN1CCN(c2ccc(S(=O)(=O)N3CCCCC3)cc2NC(=O)/C=C/c2ccc(OC(F)F)cc2)CC1	-2	-1	6	0	14	25*	19
CN(C(=O)COC(=O)c1ccc2ccccc2n1)c1ccccc1	4	8	7	-2	2	-3	·
COC(=O)c1cc2c(c3c4cc(OC)ccc4n(C(=O)c4ccccc4)c13)C(=O)N(Cc1ccco1)C2	·	·	·	·	1	6	·
COc1cccc(CNC(=O)[C@H]2CCCN2C(=O)[C@H]2CCCN2S(=O)(=O)c2cccc(C)c2)c1	·	·	·	·	-6	-12	·
C=CCn1c(-c2cccc3ccccc23)n[nH]c1=S	1	0	7	2	5	52*	-3
COc1ccccc1NC(=O)N(C)C[C@H]1OCc2cnnn2CCCC(=O)N([C@H](C)CO)C[C@@H]1C	·	·	·	·	-11	-5	·
COc1ccc(N(C)S(=O)(=O)c2cccc(C(=O)NCc3ccc4c(c3)OCO4)c2)cc1	14	1	9	7	4	25*	6
CCc1nnc(NC(=O)C2CCC(CNc3c(N4CCCCC4)c(=O)c3=O)CC2)s1 (stereo not drawn)	-9	1	4	0	5	28*	0
O=C(COC(=O)c1cc[n+]([O-])cc1)Nc1ccc2c(c1)OCCO2	-3	1	1	-4	10	-13	·
CCCNC(=O)C1(C)CCN(Cc2ccc(-n3ccnc3)cc2)C1 (stereo not drawn)	·	·	·	·	3	26*	2
O=C(Nc1ccn(CCCN(CCCn2ccc(NC(=O)OCc3ccccc3)nc2=O)CCc2cc3ccccc3[nH]2)c(=O)n1)OCc1ccccc1	-1	13	·	1	19	30*	16
CC(=O)c1cccc(NC(=O)CSc2ccc(-c3ccc4c(c3)OCO4)nn2)c1	1	1	-3	8	-3	25*	54*
C[C@H](CO)N1C[C@H](C)[C@H](CN(C)C(=O)Nc2ccc(F)cc2)Oc2c(NC(=O)c3ccc(-c4nccs4)cc3)cccc2C1=O	-4	1	-1	-3	6	31*	10
CS(=O)(=O)N(Cc1ccc(Cl)cc1)c1ccc(C(=O)NCc2ccccn2)cc1	1	4	4	6	7	31*	9
